# Test results: ChEMBL document CHEMBL3425405, “Discovery of Small Molecules for Up-Regulating the Translation of Antiamyloidogenic Secretase, a Disintegrin and Metalloproteinase 10 (ADAM10), by Binding to the G-Quadruplex-Forming Sequence in the 5' Untranslated Region (UTR) of Its mRNA” (J Med Chem, 2015)
# Calls of active or inactive are those of the source. No cut-off for these calls is given here.
# What was measured:
# HeLa [1] = experiment: Binding affinity to ADAM10 A10-RNA QGRS (unknown origin) transfected in human HeLa cells assessed as increase in ADAM10 translation efficiency at 2 uM after 24 hrs by Renilla/firefly dual luciferase reporter assay; assay type: cell-based
# Procedure, shortened: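 HeLa cells transfected with 0.8 μg A10-Wt, A10-Mut or A10-Del plasmid (G-quadruplex motif upstream of Renilla in psiCHECK-2). Screening: 24 h at a single 2 μM concentration. Follow-up: plasmid for 12 h, then 0, 0.5, 1 or 2.5 μM for 24 h. Renilla normalized to firefly, relative to untreated control; mean ± SD of three independent measurements.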
# [2] = Effect on secondary structure of ADAM10 A10-RNA QGRS (unknown origin) by CD spectroscopy
# HEK293 = experiment: Reduction in Abeta40 protein production in APP expressing HEK cells at 0.5 to 1.5 uM after 48 hrs by ELISA method; assay type: functional, cell-based; conditions: Homo sapiens
# Procedure, shortened: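 HEK-APP cells treated 48 h with increasing compound concentrations (0.75, 1, 1.5 μM). Secreted Aβ40 in equal amounts of conditioned medium quantified by sandwich ELISA. Values expressed relative to blank control; mean ± SD of three independent experiments.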
# HeLa [3] = experiment: Binding affinity to ADAM10 5'-UTR mutant RNA QGRS (unknown origin) transfected in human HeLa cells assessed as increase in luciferase mRNA expression at 0.5 to 2.5 uM after 24 hrs by RT-PCR method; assay type: cell-based
# [4] = Binding affinity to 5'-end biotinylated ADAM10 A10-mutant RNA QGRS (unknown origin) by surface plasmon resonance assay method
# Procedure, shortened: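 SPR with 5′-biotinylated A10-RNA-Wt or A10-RNA-Mut immobilized on a neutravidin chip in running buffer (50 mM Tris-HCl pH 7.5, 100 mM KCl). Ligand serial dilutions in running buffer injected at 20 μL/min for association, then dissociation. Chip regenerated with 50 mM NaOH between runs.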
# HEK-APP = experiment: Binding affinity to ADAM10 A10-RNA QGRS (unknown origin) transfected in HEK-APP cells assessed as increase in sAPPalpha level at 1.5 uM after 48 hrs by Western blotting method; assay type: cell-based
# Procedure, shortened: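 HEK-APP cells (DMEM, 10% FBS, 2 mM glutamine, 0.2 mg/mL G418) treated with 0, 0.5, 0.75, 1 or 1.5 μM compound for 48 h. Lysates in Tris/NaCl/EDTA/1% Triton buffer immunoblotted for ADAM10, APP and β-actin; conditioned medium blotted for sAPPα. Signal by densitometry, normalized to β-actin, relative to blank control; mean ± SD, three independent experiments.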
# HeLa [5] = experiment: Binding affinity to ADAM10 5'-UTR mutant RNA QGRS (unknown origin) transfected in human HeLa cells assessed as increase in ADAM10 translation efficiency at 0.5 uM after 24 hrs by Renilla/firefly dual luciferase reporter assay; assay type: cell-based
# Procedure, shortened: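 HeLa cells transfected with 0.8 μg 5′UTR-Wt or 5′UTR-Mut dual-luciferase plasmid. After 12 h, incubated 24 h with 0, 0.5, 1 or 2.5 μM compound. Renilla luciferase normalized to firefly and expressed relative to the ligand-free control; mean ± SD of three independent experiments, each in triplicate.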
smiles,measurement,setting,value
CCn1c2ccccc2c2cc(/C=C/c3cc(N4CCN(C)CC4)c4ccccc4[n+]3C)ccc21.[I-],Activity,HeLa [1],138%
same,Activity,[2],inactive
same,Activity,HEK293,Dose-dependent effect
same,Activity,HeLa [3],inactive
same,Activity,[4],inactive
same,fold change (FC),HEK-APP,3.3
same,Activity,HeLa [5],inactive
